Columns and labels:
Assay type in all cases: functional, cell-based
[1] = test system: Bel-7402; test: Cytotoxicity against human Bel7402 cells after 72 hrs by SRB assay; conditions: Bel-7402, 72 h
[2] = test system: HL-60; test: Cytotoxicity against human HL60 cells after 72 hrs by MTT assay; conditions: HL-60, 72 h
Method in brief: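 Cells plated in culture medium in 96-well plates, then treated in triplicate with graded compound concentrations for 72 h at 37 °C. MTT (5 mg/mL solution) added for 4 h, followed by 10% SDS/5% isobutanol/12 mM HCl solubilizer.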

[3] = test system: A549; test: Cytotoxicity against human A549 cells after 72 hrs by SRB assay; conditions: A549, 72 h

Structure (SMILES)	IC50 [1] [µM]	IC50 [2] [µM]	IC50 [3] [µM]
COc1cccc2c1C(=O)c1c(O)c3c(c(O)c1C2=O)C[C@@](O)(C(=O)CO)C[C@@H]3O[C@H]1C[C@H](N)[C@H](O)[C@H](C)O1 [DOXORUBICIN]	0.12	0.04	0.17
Cc1cc2c(cc1O)C1=CC(=O)[C@@H](O)C(C)(C)C1CC2=O (some centres undefined) [TRIGOXYPHIN G]	> 10	–	–
C=C(C)[C@@]12OC3(c4ccccc4)O[C@@H]1[C@@H]1[C@H](OC(C)=O)[C@@](C)(OC(=O)c4ccccc4)[C@@H](OC(C)=O)[C@@]4(O)[C@@H](C[C@H](C)[C@@H]4OC(C)=O)[C@@]1(O3)[C@H](C)[C@@H]2O [TRIGOXYPHIN F]	> 10	–	–
C=C(C)[C@@]1(O)[C@@H]2OC3(c4ccccc4)O[C@H]1[C@@H](C)[C@@]1(O3)[C@H]2[C@H](OC(C)=O)[C@](C)(OC(=O)c2ccccc2)[C@@H](OC(C)=O)[C@@]2(O)[C@H]1C[C@H](C)[C@@H]2OC(C)=O [TRIGOXYPHIN D]	> 10	–	–
C=C(C)[C@@]1(OC(C)=O)[C@@H]2OC3(c4ccccc4)O[C@H]1[C@@H](C)[C@@]1(O3)[C@H]2[C@H](OC(C)=O)[C@](C)(OC(=O)c2ccccc2)[C@@H](OC(C)=O)[C@@]2(O)[C@H]1C[C@H](C)[C@@H]2OC(C)=O [TRIGOXYPHIN E]	> 10	–	–
C=C(C)[C@@]12OC3(c4ccccc4)O[C@@H]1[C@@H]1[C@@H]4O[C@]4(C)[C@@H](O)[C@]4(O)C(=O)[C@@H](C)C[C@H]4[C@@]1(O3)[C@H](C)[C@@H]2OC(=O)c1ccccc1 [TRIGOXYPHIN B]	> 10	0.49	4.9
C=C(C)[C@@]12OC3(c4ccccc4)O[C@@H]1[C@@H]1[C@@H]4O[C@]4(C)[C@@H](OC(C)=O)[C@]4(O)C(=O)[C@@H](C)C[C@H]4[C@@]1(O3)[C@H](C)[C@@H]2OC(=O)c1ccccc1 [TRIGOXYPHIN C]	> 10	–	–
C=C(C)[C@@]12OC3(c4ccccc4)O[C@@H]1[C@@H]1[C@@H]4O[C@]4(C)[C@@H](O)[C@]4(O)C(=O)C(C)=C[C@H]4[C@@]1(O3)[C@H](C)[C@@H]2OC(=O)c1ccccc1 [TRIGOXYPHIN A]	> 10	0.27	7.5

Source: ChEMBL document CHEMBL1177752, “Trigoxyphins A-G: diterpenes from Trigonostemon xyphophylloides” (J Nat Prod, 2010)
